In ChEMBL document CHEMBL2331476, “A novel semisynthetic flavonoid 7-O-galloyltaxifolin upregulates heme oxygenase-1 in RAW264.7 cells via MAPK/Nrf2 pathway” (J Med Chem, 2013):
Activity calls are given as the source filed them. No cut-off for these calls is given here.

Experiments:
[1] = target: T1, Nuclear factor erythroid 2-related factor 2 (Mus musculus) (UniProt Q60795); assay: Activation of Nrf2 in mouse RAW264.7 cells assessed as upregulation of HO1 protein expression at 25 uM after 6 hrs by Western blotting analysis; type: cell-based
T1 sequence (whole entry): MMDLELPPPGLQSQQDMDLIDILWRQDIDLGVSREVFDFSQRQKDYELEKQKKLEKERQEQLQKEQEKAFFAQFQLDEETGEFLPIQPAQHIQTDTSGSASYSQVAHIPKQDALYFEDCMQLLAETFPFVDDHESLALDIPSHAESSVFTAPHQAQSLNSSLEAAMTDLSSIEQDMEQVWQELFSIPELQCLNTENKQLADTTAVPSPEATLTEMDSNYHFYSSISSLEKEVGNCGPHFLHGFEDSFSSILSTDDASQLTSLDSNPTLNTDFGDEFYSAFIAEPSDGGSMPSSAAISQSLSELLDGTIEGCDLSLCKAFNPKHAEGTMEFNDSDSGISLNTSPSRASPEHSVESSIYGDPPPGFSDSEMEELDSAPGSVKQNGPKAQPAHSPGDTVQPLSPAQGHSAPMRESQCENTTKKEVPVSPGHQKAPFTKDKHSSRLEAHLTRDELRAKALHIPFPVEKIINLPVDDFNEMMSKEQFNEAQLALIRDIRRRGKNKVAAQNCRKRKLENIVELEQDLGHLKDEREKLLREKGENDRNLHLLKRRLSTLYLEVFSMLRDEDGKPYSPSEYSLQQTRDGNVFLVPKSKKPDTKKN
In short: (§1)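 HO-1 protein in whole-cell lysates (20 μg/lane) of serum-starved RAW264.7 cells after 6 h at 10-50 μM or 50 μM for 1-6 h in serum-free medium, 0.1% DMSO control. Chemiluminescent Western blot; HO-1 densitometry normalized to actin, mean of three experiments.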

RAW264.7 = assay: Induction of ROS generation in mouse RAW264.7 cells at 10 to 50 uM after 2 hrs by flow cytometric analysis; type: functional, cell-based
In short: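 Serum-starved RAW264.7 cells treated 2 h at 10-50 μM; 100 μM TBHP for 30 min as positive control. Medium replaced, cells loaded with 10 μM carboxy-H₂DCFDA for 15 min at 37 °C. Flow cytometry (488 nm excitation, 525 nm emission, 10,000 events) gave percentage of cells with raised ROS; mean ± SD of three experiments.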

[2] = target: Mitogen-activated protein kinase 1 and 3 (ERK2 and ERK1) (Mus musculus) (UniProt P63085+Q63844); assay: Activation of ERK1/2 in mouse RAW264.7 cells assessed as phosphorylation at 50 uM up to 3 hrs by Western blotting analysis; type: cell-based
In short: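 RAW264.7 cells (passage 5-25) seeded at 1 × 10⁵ cells/cm², serum-starved overnight, then exposed in serum-free medium for 30 min to 3 h; 0.1% DMSO vehicle; 75 ng/mL EGF for 30 min as positive control. Whole-cell lysates (20 μg/lane) on 10% SDS-PAGE, blotted for phospho-ERK1 (Thr202/Tyr204), phospho-ERK2 (Thr185/Tyr187) and total ERK1/2, chemiluminescent detection.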

[3] = target: T1, Nuclear factor erythroid 2-related factor 2 (Mus musculus); assay: Activation of Nrf2 in mouse RAW264.7 cells assessed as nuclear accumulation at 50 uM after 3 hrs by Western blotting analysis; type: cell-based
In short: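 RAW264.7 cells (passage 5−25) seeded at 1 × 10⁵ cells/cm², switched to serum-free medium after 8 h, left overnight, then treated 3 h in serum-free medium; 0.1% DMSO vehicle control. Cells were swollen in hypotonic HEPES/NP-40 buffer for the cytosolic fraction and nuclei extracted in high-salt buffer. Blots loaded 30 μg/lane, Nrf2 densitometry normalized to actin, mean of three experiments.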

[4] = target: T1, Nuclear factor erythroid 2-related factor 2 (Mus musculus); assay: Activation of Nrf2 in mouse RAW264.7 cells assessed as induction of Hmox1 mRNA expression at 50 uM after 6 hrs by real-time PCR analysis in presence of SP600125; type: cell-based
In short: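 Pretreatment 30 min with 0.1% DMSO, 15 μM PD98059, 15 μM SB203580 or 30 μM SP600125, then 50 μM agent for 6 h in serum-free medium. Hmox1 mRNA by TaqMan qPCR normalized to Gapdh, given as percent of agent-induced expression; mean ± SD of three experiments.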

[5] = target: T1, Nuclear factor erythroid 2-related factor 2 (Mus musculus); assay: Activation of Nrf2 in mouse RAW264.7 cells assessed as upregulation of HO1 protein expression at 50 uM after 1 hrs by Western blotting analysis relative to untreated control; type: cell-based; in short: as §1
[6] = target: MAP kinase p38 (Homo sapiens) (UniProt O15264+Q15759+Q16539+P53778); assay: Activation of p38MAPK in mouse RAW264.7 cells assessed as phosphorylation at Thr180/Tyr182 at 50 uM after 30 mins to 4 hrs by Western blotting analysis; type: cell-based; settings: TDE = time-dependent effect
In short: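 p38 phosphorylation at Thr180/Tyr182 and total p38 probed in whole-cell lysates (35 μg/lane) of serum-starved RAW264.7 cells treated for 30 min to 4 h in serum-free medium. Positive controls were 5 μM anisomycin or 75 ng/mL EGF for 30 min. Chemiluminescent Western detection.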

[7] = target: T1, Nuclear factor erythroid 2-related factor 2 (Mus musculus); assay: Activation of Nrf2 in mouse RAW264.7 cells assessed as upregulation of HO1 protein expression at 50 uM after 4 hrs by Western blotting analysis relative to untreated control; type: cell-based; in short: as §1
[8] = target: T1, Nuclear factor erythroid 2-related factor 2 (Mus musculus); assay: Activation of Nrf2 in mouse RAW264.7 cells assessed as upregulation of HO1 protein expression at 10 uM after 6 hrs by Western blotting analysis; type: cell-based; in short: as §1
[9] = target: T1, Nuclear factor erythroid 2-related factor 2 (Mus musculus); assay: Activation of Nrf2 in mouse RAW264.7 cells assessed as upregulation of Hmox1 gene expression at 10 to 50 uM after 6 hrs by real-time PCR analysis relative to GAPDH mRNA expression; type: cell-based
In short: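 RAW264.7 cells treated 6 h in serum-free medium, 0.1% DMSO control. Total RNA (2 μg) reverse transcribed; TaqMan qPCR for Hmox1 and Gapdh, 40 cycles. Relative expression by 2^−ΔΔCT, normalized to Gapdh; mean ± SD of three experiments.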

[10] = target: T1, Nuclear factor erythroid 2-related factor 2 (Mus musculus); assay: Activation of Nrf2 in mouse RAW264.7 cells assessed as induction of Hmox1 mRNA expression at 50 uM after 6 hrs by real-time PCR analysis in presence of […] N-acetyl-L-cysteine; type: cell-based
[11] = target: Mitogen-activated protein kinase 8 (Mus musculus) (UniProt Q91Y86); assay: Activation of JNK1 in mouse RAW264.7 cells assessed as phosphorylation at Thr183/Tyr185 at 50 uM after 30 mins to 4 hrs by Western blotting analysis; type: cell-based; settings: TDE = time-dependent effect
In short: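 Serum-starved RAW264.7 cells exposed in serum-free medium for 30 min to 4 h; 5 μM anisomycin for 30 min as positive control. Whole-cell lysates (30 μg/lane) blotted for JNKs dually phosphorylated at Thr183/Tyr185 and total JNKs, chemiluminescent detection.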

Chain of Mitogen-activated protein kinase 8 (Mus musculus) (Q91Y86 whole entry): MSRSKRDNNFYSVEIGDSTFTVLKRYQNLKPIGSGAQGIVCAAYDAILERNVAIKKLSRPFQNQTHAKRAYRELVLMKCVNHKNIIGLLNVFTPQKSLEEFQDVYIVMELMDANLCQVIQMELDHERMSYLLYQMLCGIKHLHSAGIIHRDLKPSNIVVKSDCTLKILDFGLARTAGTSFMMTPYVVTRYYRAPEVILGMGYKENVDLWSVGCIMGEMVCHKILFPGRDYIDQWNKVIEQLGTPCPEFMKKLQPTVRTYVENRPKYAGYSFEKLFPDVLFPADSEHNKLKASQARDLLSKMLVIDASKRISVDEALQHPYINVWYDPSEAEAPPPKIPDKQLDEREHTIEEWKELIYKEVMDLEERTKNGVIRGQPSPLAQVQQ
Chain of Mitogen-activated protein kinase 1 and 3 (ERK2 and ERK1) (Mus musculus) (P63085 whole entry, looked up): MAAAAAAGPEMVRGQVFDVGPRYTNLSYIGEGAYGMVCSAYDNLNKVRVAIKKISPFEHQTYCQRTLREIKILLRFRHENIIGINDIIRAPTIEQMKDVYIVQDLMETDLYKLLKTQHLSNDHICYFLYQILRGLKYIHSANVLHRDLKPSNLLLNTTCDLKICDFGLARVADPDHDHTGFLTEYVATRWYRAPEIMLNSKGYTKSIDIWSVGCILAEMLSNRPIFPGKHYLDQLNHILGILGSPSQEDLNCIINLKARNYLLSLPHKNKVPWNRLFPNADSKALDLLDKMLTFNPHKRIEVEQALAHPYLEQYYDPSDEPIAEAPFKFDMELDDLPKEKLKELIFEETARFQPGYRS
Chain of Mitogen-activated protein kinase 1 and 3 (ERK2 and ERK1) (Mus musculus) (Q63844 whole entry, looked up): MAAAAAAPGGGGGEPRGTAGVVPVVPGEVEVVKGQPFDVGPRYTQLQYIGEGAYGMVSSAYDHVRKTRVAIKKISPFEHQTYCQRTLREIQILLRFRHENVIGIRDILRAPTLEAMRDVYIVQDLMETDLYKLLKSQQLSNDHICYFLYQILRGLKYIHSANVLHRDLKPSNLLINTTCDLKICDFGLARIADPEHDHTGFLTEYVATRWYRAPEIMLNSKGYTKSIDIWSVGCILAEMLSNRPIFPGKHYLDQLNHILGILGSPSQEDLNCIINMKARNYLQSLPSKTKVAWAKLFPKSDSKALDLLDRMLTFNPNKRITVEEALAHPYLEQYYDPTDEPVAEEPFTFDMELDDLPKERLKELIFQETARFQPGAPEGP

fold change (FC) [1]: 1.6
Activity [2]: inactive
Activity [3]: Active
Activity [4]: 90%
fold change (FC) [5]: 1.1
Activity [6]: tde
fold change (FC) [7]: 1.6
fold change (FC) [8]: 1.1
Activity [9]: Dose-dependent effect
Activity [10]: inactive
Activity [11]: tde
Structure (SMILES): O=C(Oc1cc(O)c2c(c1)O[C@H](c1ccc(O)c(O)c1)[C@@H](O)C2=O)c1cc(O)c(O)c(O)c1
Activity (RAW264.7): Active
